From PubChem BioAssay
Hits are enriched below; roughly 4.6% of the tested compounds scored in any of these assays.
MDM2 E3 inh – Mdm2 E3 ligase (human) inhibition | hit rate 0.11% among 210,000 | cell-based MDM2 ubiquitination luciferase reporter, 2 h; 0 = plate control, 100 = twice control, blank-subtracted | signal enhancement, % at 5 µM | Q00987;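 active = signal enhancement of 30% or more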;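 also: luminescence tracks abundance of the self-degrading MDM2-luciferase fusion protein; higher signal means inhibition of MDM2 E3 ligase activity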
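Test system: mammalian cells stably expressing self-ubiquitinating, self-degrading MDM2 E3–luciferase fusion; Amount: 2000 cells in each well; Medium: DMEM; Schedule: 4 h settle plus 2 h compound, 37 °C; Technique: SteadyLite luciferase luminescence after 15 min room-temperature reagent incubation; Benchmarks: plate control and blank wells.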
p97 ATPase inh – human p97 ATPase inhibition. AID 1481. inhibition, % at 8 µM. P55072. recombinant p97 ATPase, Kinase-Glo ATP luminescence, 3 h. hit rate 0.42% among 220,000; in the data active = inhibition above about 15%
APP 5'UTR act – APP 5'UTR luciferase reporter activation. SH-SY5Y APP 5'UTR luciferase reporter, luminescence; zero percent = DMSO vehicle wells. activation, % at 2 µM. hit rate 1% among 190,000. AID 1276;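 active = activation above a set limit, based on mean plus 3 SD of controls, cut at about 140% in these data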
STAT1 activator – activators of IFN-gamma induced STAT1 signaling | hit rate 2.6% among 200,000 | activation (% of control), % at 5.5 µM | NIH 3T3 STAT1-luciferase reporter, luminescence; 100% = IFN-gamma alone, no compound;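 active = activation above the screen-wide mean activation plus 3 SD, cut at about 130% in these data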
NF-kB neuron act – raises NF-kB expression in human neuronal cells; NF-kB reporter expression; hits give high values; fold change at 12.5 µM; hit rate 1.6% among 190,000; AID 1239; in the data active = fold change above about 3.3
Wee1 degr inh – human Wee1 degradation inhibition, primary screen; hit rate 1.2% among 220,000; HeLa Luc-Wee1K328M stability, luciferase luminescence; 100% = proteasome inhibitor MG132 effect; reporter increase, % at 5 µM; P30291;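 active = activation above the mean of all tested compounds plus 3 SD, set per screening run, cut at about 8.8% in these data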;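 also: cells exposed to compound for 20 h before luminescence read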
Target sequence (P30291 whole entry K328M): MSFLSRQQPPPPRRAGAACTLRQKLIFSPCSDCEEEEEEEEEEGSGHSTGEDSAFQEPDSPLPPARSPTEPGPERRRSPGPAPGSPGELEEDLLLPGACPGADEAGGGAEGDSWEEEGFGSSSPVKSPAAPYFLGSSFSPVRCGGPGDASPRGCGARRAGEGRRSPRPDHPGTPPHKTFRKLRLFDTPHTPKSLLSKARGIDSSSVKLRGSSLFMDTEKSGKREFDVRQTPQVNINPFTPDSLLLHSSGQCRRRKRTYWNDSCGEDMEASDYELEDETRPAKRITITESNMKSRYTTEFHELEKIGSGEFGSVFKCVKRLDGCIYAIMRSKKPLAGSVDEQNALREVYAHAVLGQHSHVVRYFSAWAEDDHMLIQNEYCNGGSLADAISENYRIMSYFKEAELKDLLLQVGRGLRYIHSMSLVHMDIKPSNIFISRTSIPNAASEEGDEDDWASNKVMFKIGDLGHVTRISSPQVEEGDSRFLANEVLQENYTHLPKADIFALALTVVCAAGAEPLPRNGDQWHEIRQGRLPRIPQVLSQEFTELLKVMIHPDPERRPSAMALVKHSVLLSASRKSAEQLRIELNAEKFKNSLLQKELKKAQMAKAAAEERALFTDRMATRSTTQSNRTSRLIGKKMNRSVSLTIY
Hits are given with their value.

How did COc1nc(C)ccc1-c1noc(-c2ccncc2)n1 do in these assays?
MDM2 E3 inh: inactive; p97 ATPase inh: inactive; APP 5'UTR act: inactive; STAT1 activator: 131; NF-kB neuron act: inactive; Wee1 degr inh: inactive

How did CCOC(=O)c1c(C)[nH]c(N=Nc2cccc(C)c2)c1C do in these assays?
MDM2 E3 inh: inactive; p97 ATPase inh: inactive; APP 5'UTR act: 158; STAT1 activator: 138; NF-kB neuron act: 3.4; Wee1 degr inh: inactive

What do the screens show for `CC(C)=CCN1CCN(Cc2cccn2-c2ncccn2)CC1CCO` (stereo not drawn)?
MDM2 E3 inh: inactive; p97 ATPase inh: inactive; APP 5'UTR act: inactive; STAT1 activator: inactive; NF-kB neuron act: inactive; Wee1 degr inh: inactive

Results for O=C(Nc1nnc(C2CC2)s1)c1cc2c(s1)CCCCCC2 ?
MDM2 E3 inh: inactive; p97 ATPase inh: inactive; APP 5'UTR act: inactive; STAT1 activator: inactive; NF-kB neuron act: inactive; Wee1 degr inh: inactive

What do the screens show for `COc1ccc(C=C(c2nc3ccccc3s2)c2nc3ccccc3s2)cc1O`?
MDM2 E3 inh: inactive; p97 ATPase inh: inactive; APP 5'UTR act: inactive; STAT1 activator: inactive; NF-kB neuron act: inactive; Wee1 degr inh: inactive

How did CC(=O)c1ccc(NC(=O)c2cccs2)cc1 do in these assays?
MDM2 E3 inh: inactive; p97 ATPase inh: inactive; APP 5'UTR act: inactive; STAT1 activator: inactive; NF-kB neuron act: inactive; Wee1 degr inh: inactive

Results for Fc1ccc(-c2cn3cc(C(F)(F)F)cc(Cl)c3n2)cc1 ?
MDM2 E3 inh: inactive; p97 ATPase inh: inactive; APP 5'UTR act: 168; STAT1 activator: 139; NF-kB neuron act: 7.3; Wee1 degr inh: inactive

What do the screens show for `CCN(CC)CCNc1ncnc2c1sc1nc(N3CCCC3)c3c(c12)CC(C)(C)OC3`?
p97 ATPase inh: inactive; APP 5'UTR act: inactive; STAT1 activator: inactive; Wee1 degr inh: inactive

What do the screens show for `CC1CN(C(=O)COC(=O)c2ccc(N(C)C)cc2)CC(C)O1` (stereo not drawn)?
MDM2 E3 inh: inactive; p97 ATPase inh: inactive; APP 5'UTR act: inactive; STAT1 activator: inactive; NF-kB neuron act: inactive; Wee1 degr inh: inactive

Results for S=C(Nc1ccccc1)N1CCN(C/C=C/c2ccccc2)CC1 ?
MDM2 E3 inh: inactive; p97 ATPase inh: inactive; APP 5'UTR act: inactive; STAT1 activator: inactive; NF-kB neuron act: inactive; Wee1 degr inh: 10.0

Results for CC(=O)c1sc(NC(=O)COc2ccc(C(C)C)c(C)c2)nc1C ?
MDM2 E3 inh: inactive; p97 ATPase inh: inactive; APP 5'UTR act: inactive; STAT1 activator: inactive; NF-kB neuron act: inactive; Wee1 degr inh: inactive

What do the screens show for `O=C(c1cccc(Br)c1)c1cn(-c2ccccc2)nc1C(=O)c1ccccc1`?
MDM2 E3 inh: inactive; p97 ATPase inh: inactive; APP 5'UTR act: inactive; STAT1 activator: inactive; NF-kB neuron act: inactive; Wee1 degr inh: inactive

What do the screens show for `CN(C)c1ccc(C=Nc2ccc(N(C)C)cc2)cc1`?
MDM2 E3 inh: inactive; p97 ATPase inh: inactive; APP 5'UTR act: 175; STAT1 activator: 144; NF-kB neuron act: inactive; Wee1 degr inh: inactive

Results for COC(=O)c1ccc(NC(=O)C(=O)c2cccn2C)cc1 ?
MDM2 E3 inh: inactive; p97 ATPase inh: inactive; APP 5'UTR act: inactive; STAT1 activator: inactive; NF-kB neuron act: 8.4; Wee1 degr inh: inactive

What do the screens show for `CC(C)CNC(=O)c1ccccc1NC(=O)/C=C/c1cccc([N+](=O)[O-])c1`?
MDM2 E3 inh: inactive; p97 ATPase inh: inactive; APP 5'UTR act: inactive; STAT1 activator: inactive; NF-kB neuron act: inactive; Wee1 degr inh: inactive

What do the screens show for `O=C(Nc1ccccc1Oc1ccccc1)C1CC1`?
MDM2 E3 inh: inactive; p97 ATPase inh: inactive; APP 5'UTR act: inactive; STAT1 activator: inactive; NF-kB neuron act: inactive; Wee1 degr inh: 10.3

What do the screens show for `CCOC(=O)C1CCCNC1=O` (stereo not drawn)?
MDM2 E3 inh: inactive; p97 ATPase inh: inactive; Wee1 degr inh: inactive

Results for O=C(c1ccc(Br)cc1)c1cc([N+](=O)[O-])ccc1N1CCCCC1 ?
MDM2 E3 inh: inactive; p97 ATPase inh: inactive; APP 5'UTR act: inactive; STAT1 activator: inactive; NF-kB neuron act: 4.97; Wee1 degr inh: inactive

What do the screens show for `Cc1ccc(C(=O)CSC2=C(C#N)C(c3ccco3)C3=C(CCCC3=O)N2)cc1` (stereo not drawn)?
MDM2 E3 inh: inactive; p97 ATPase inh: inactive; APP 5'UTR act: inactive; STAT1 activator: inactive; NF-kB neuron act: inactive; Wee1 degr inh: inactive

What do the screens show for `c1ccc2sc(-c3ccncc3)nc2c1`?
MDM2 E3 inh: inactive; p97 ATPase inh: inactive; Wee1 degr inh: inactive

Results for Clc1ccc(-n2ncc3c(N4CCCCCC4)ncnc32)cc1 ?
MDM2 E3 inh: inactive; p97 ATPase inh: inactive; APP 5'UTR act: inactive; STAT1 activator: inactive; NF-kB neuron act: inactive; Wee1 degr inh: inactive

How did Cc1ccc(NC(CC(=O)c2ccccc2)C(=O)O)cc1Cl (stereo not drawn) do in these assays?
MDM2 E3 inh: inactive; p97 ATPase inh: inactive; Wee1 degr inh: inactive

What do the screens show for `C#CCOCCOCCOCCNc1nc(N2CCN(C(=O)[C@H]([C@@H](C)CC)n3cc([C@@H](N)CC(C)C)nn3)CC2)nc(N2CCN(C(=O)[C@H](CCCCN)n3cc([C@@H](N)CO)nn3)CC2)n1`?
p97 ATPase inh: inactive; APP 5'UTR act: inactive; STAT1 activator: inactive; NF-kB neuron act: inactive; Wee1 degr inh: 9.2

Results for CCOc1ccc(N2C(=O)Nc3ccccc3C2(O)C(=O)NCc2ccc(C)cc2)cc1 (stereo not drawn) ?
MDM2 E3 inh: inactive; p97 ATPase inh: inactive; APP 5'UTR act: inactive; STAT1 activator: inactive; NF-kB neuron act: inactive; Wee1 degr inh: 11.6

What do the screens show for `CSc1c(SCc2ccccc2)cnn(-c2ccccc2)c1=O`?
MDM2 E3 inh: inactive; p97 ATPase inh: inactive; APP 5'UTR act: inactive; STAT1 activator: inactive; NF-kB neuron act: inactive; Wee1 degr inh: inactive

How did c1csc(-c2ccc3ccccc3n2)c1 do in these assays?
MDM2 E3 inh: inactive; p97 ATPase inh: inactive; APP 5'UTR act: inactive; STAT1 activator: 147; NF-kB neuron act: inactive; Wee1 degr inh: inactive

What do the screens show for `CCc1ccc2nc3nc(C)cc(C)c3c(N)c2c1`?
MDM2 E3 inh: inactive; p97 ATPase inh: inactive; APP 5'UTR act: inactive; STAT1 activator: 136; NF-kB neuron act: inactive; Wee1 degr inh: inactive

How did COc1cccc(-c2noc(-c3ccc(Br)o3)n2)c1 do in these assays?
MDM2 E3 inh: inactive; p97 ATPase inh: inactive; APP 5'UTR act: inactive; STAT1 activator: 136; NF-kB neuron act: 3.6; Wee1 degr inh: inactive

What do the screens show for `COc1cccc(C(=O)O/N=C(\N)c2ccncc2)c1`?
MDM2 E3 inh: inactive; p97 ATPase inh: inactive; APP 5'UTR act: inactive; STAT1 activator: 139; NF-kB neuron act: inactive; Wee1 degr inh: inactive

What do the screens show for `Cc1cc(C)n(C(=O)c2cc(F)c(F)cc2C)n1`?
MDM2 E3 inh: inactive; p97 ATPase inh: inactive; APP 5'UTR act: inactive; STAT1 activator: inactive; NF-kB neuron act: inactive; Wee1 degr inh: inactive

What do the screens show for `COc1ccc(N/C=C\C(=O)c2ccc(C)cc2)cc1OC`?
MDM2 E3 inh: inactive; p97 ATPase inh: inactive; APP 5'UTR act: inactive; STAT1 activator: 142.6; NF-kB neuron act: inactive; Wee1 degr inh: inactive

How did COc1ccc(-n2ncc3c(N4CCCCC4)ncnc32)cc1 do in these assays?
MDM2 E3 inh: inactive; p97 ATPase inh: inactive; APP 5'UTR act: inactive; STAT1 activator: inactive; NF-kB neuron act: inactive; Wee1 degr inh: inactive

Results for CCOc1cc(/C=N/NC(=O)c2cccs2)cc([N+](=O)[O-])c1O ?
MDM2 E3 inh: inactive; p97 ATPase inh: inactive; APP 5'UTR act: inactive; STAT1 activator: 128.6; NF-kB neuron act: inactive; Wee1 degr inh: inactive
